Key:
Type in all cases: functional
Mus musculus [1] = assay: Effect on Serum cholesterol levels on CF1 male mice at a dose of 20 (mg/kg)/day after 16 days
In short: (§1)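 CF1 male mice (~25 g), drug suspended in 1% carboxymethylcellulose in water, given ip daily for 16 days; n = 6; vehicle control. Tail-vein blood on days 9 and 16, serum cholesterol by modified Liebermann–Burchard reaction; day-14 serum triglyceride by commercial kit; expressed as % control.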

Mus musculus [2] = assay: Effect on Serum cholesterol levels on CF1 male mice at a dose of 20 (mg/kg)/day after 9 days; in short: as §1
Mus musculus [3] = assay: Effect on Serum triglyceride levels on CF1 male mice at a dose of 20 (mg/kg)/day after 14 days; in short: as §1

SMILES | Serum cholesterol (% of control) (Mus musculus [1]) | Control (Mus musculus [2]) | Control (Mus musculus [3])
CC(=O)c1ccc(N2C(=O)c3ccccc3C2=O)cc1 | 55% | 83% | 66%
O=C(O)c1ccc(N2C(=O)c3ccccc3C2=O)cc1 | 53% | 89% | 58%
CCc1ccc(N2C(=O)c3ccccc3C2=O)cc1 | 89% | 89% | 96%
CCc1cccc(N2C(=O)c3ccccc3C2=O)c1 | 82% | 89% | 95%
CC(=O)c1cccc(N2C(=O)c3ccccc3C2=O)c1 | 84% | 87% | 74%
O=C(O)c1cccc(N2C(=O)c3ccccc3C2=O)c1 | 69% | 81% | 71%
CCc1ccccc1N1C(=O)c2ccccc2C1=O | 103% | 88% | 92%
CCOC(=O)C(C)(C)Oc1ccc(Cl)cc1 [CLOFIBRATE] | 96% | 98% | 91%
O=C1c2ccccc2C(=O)N1c1ccccc1 [N-PHENYL-PHTHALIMIDE] | 57% | 92% | 61%
O=C(O)c1ccccc1N1C(=O)c2ccccc2C1=O [N-PHTHALOYLANTHRANILIC ACID] | 77% | 92% | 78%
O=C1NC(=O)c2ccccc21 [PHTHALIMIDE] | 57% | 63% | 44%

Source: ChEMBL document CHEMBL1122328, “Hypolipidemic activity of phthalimide derivatives. 2. N-phenylphthalimide and derivatives” (1983)
